# Screening results: PubChem, Broad Institute
# KDM4C inh: KDM4C (human) demethylase inhibition; Q9H3R0; GST-KDM4C 2-372, H3K9me3 peptide, LANCE TR-FRET; inhibition, % at 12.5 µM; hit rate 0.15% among 96,000; AID 720574;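 active = mean replicate inhibition above about 25%, with at least 55% of replicates also reaching it, limit read from the data, passing the limit was not always enough; inconclusive = only one of those two conditions met; inactive = neither condition met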
# Target sequence (Q9H3R0 2-372 limits assumed): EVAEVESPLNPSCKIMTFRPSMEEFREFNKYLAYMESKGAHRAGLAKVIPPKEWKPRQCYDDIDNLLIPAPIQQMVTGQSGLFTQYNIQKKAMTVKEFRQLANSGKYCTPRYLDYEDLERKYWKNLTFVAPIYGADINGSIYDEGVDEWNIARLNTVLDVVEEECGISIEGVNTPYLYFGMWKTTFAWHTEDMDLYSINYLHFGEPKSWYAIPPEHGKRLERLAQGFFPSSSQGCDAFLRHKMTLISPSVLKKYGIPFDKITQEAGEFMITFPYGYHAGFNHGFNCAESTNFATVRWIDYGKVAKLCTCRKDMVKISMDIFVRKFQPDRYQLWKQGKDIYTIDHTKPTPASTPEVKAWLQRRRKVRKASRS
#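 Compound: one test concentration per compound; Material: GST-GASC-1 enzyme fragment 2-372; Amount: GASC-1 enzyme at 10 nM final in reaction; Also added: H3K9me3 peptide substrate, Fe(II), 2-oxoglutarate; Technique: LANCE TR-FRET; Times: 30 min demethylation and 1 h detection at room temperature.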
# T cruzi growth-1: inhibitors of T. cruzi proliferation | T. cruzi beta-gal in NIH3T3, GalScreen luminescence, 90 h | inhibition, % at 8.34 µM | hit rate 5.9% among 77,000 | AID 624255;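 active = mean inhibition above about 93%, with at least 55% of replicates each passing it, limit read from the data, passing the limit was not always enough; inconclusive = only one of those two conditions holds; inactive = neither condition holds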
# IDH1 mut inh: blocks human IDH1 R132H reductase activity; O75874; diaphorase/resazurin fluorescence, 60 min; inhibition, % at 10 µM; hit rate 0.18% among 70,000; AID 624101; in the data active = inhibition above about 34%; inconclusive = no clear call, values can overlap the other calls; inactive = below about 11%
# T cruzi growth-2: blocks T. cruzi growth in NIH3T3 host cells; inhibition, % at 8.35 µM; shares compounds with T cruzi growth-1; T. cruzi beta-gal in NIH3T3, GalScreen luminescence, 90 h; hit rate 72% among 5,600;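 active = mean replicate inhibition above about 95% and at least 55% of replicates individually reaching it, limit read from the data; inconclusive = only one of the two criteria is met; inactive = neither criterion is met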
# T cruzi growth-3: blocks T. cruzi growth in NIH3T3 host cells; shares compounds with T cruzi growth-1; T. cruzi beta-gal in NIH3T3, GalScreen luminescence, 90 h; inhibition, % at 2.09 µM; hit rate 21% among 5,600; AID 651740;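 active = mean inhibition above about 95%, with at least 55% of replicates also reaching it, limit read from the data; inconclusive = meets just one of the two conditions; inactive = meets neither condition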
# 3T3 cytotox: kills mouse NIH/3T3 fibroblasts | shares compounds with T cruzi growth-1 | NIH/3T3 viability, CellTiter-Glo ATP luminescence, 90 h | cytotoxicity (signal decrease), % at 8.35 µM | hit rate 14% among 5,600;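 active = mean signal decrease across replicates above about 35% based on untreated-well scatter, with enough replicates individually passing, limit read from the data; inconclusive = no rule stated though some were filed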
# 3T3 cytotox 2: cytotoxicity in mouse NIH/3T3 fibroblasts; hit rate 56% among 5,600; inhibition, % at 24.9 µM; shares compounds with T cruzi growth-1; NIH/3T3 viability, CellTiter-Glo ATP luminescence, 90 h; AID 651744;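 active = mean loss of cell viability signal at or above a set limit, and enough replicates individually reaching it; inconclusive = meets only the mean limit or only the replicate share; inactive = meets neither condition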
# Hits are given with their value; – = inactive; ? = inconclusive; · = not tested or not shown; ! = not confirmed by another sample. Only a selection was taken, and hits are over-represented in it overall.
SMILES,KDM4C inh,T cruzi growth-1,IDH1 mut inh,T cruzi growth-2,T cruzi growth-3,3T3 cytotox,3T3 cytotox 2
OC[C@@H]1[C@@H](c2ccc(C#CC3(O)CCCC3)cc2)[C@H]2CN(Cc3ccncc3)CCCCN12,–,–,·,·,·,·,·
CCC(=O)N1CC[C@@H]2[C@H](CO)Nc3ccc(-c4ccc(C(=O)N(C)C)cc4)cc3[C@@H]21,–,107.9,·,101.0,–,–,–
C=C[C@](C)(O)CC/C=C(\C)C(=O)O[C@@H]1[C@@H]2O[C@]2(C)[C@H]2[C@H](O[C@@H]3O[C@H](CO)[C@@H](O)[C@H](O)[C@H]3O)OC=C[C@@]12OC(=O)/C(C)=C/CC[C@](C)(O)C=C,·,·,–,·,·,·,·
COC(=O)c1c(NC(=S)NC(C)c2ccncc2)sc2c1CCC(C)C2 (stereo unspecified),·,·,–,·,·,·,·
C[C@@H]1CN([C@H](C)CO)C(=O)c2cc(NC(=O)Nc3cccc4ccccc34)ccc2O[C@@H](C)CCCCO[C@@H]1CN(C)Cc1ccc(C(F)(F)F)cc1,–,?,·,102,108,–,–
C[C@@H]1CN([C@H](C)CO)C(=O)c2cc(N(C)C)ccc2O[C@@H](C)CCCCO[C@H]1CN(C)C(=O)Nc1cccc2ccccc12,·,–,–,·,·,·,·
CC(C)NC(=O)Nc1ccc2c(c1)C(=O)N([C@@H](C)CO)C[C@H](C)[C@@H](CN(C)C(=O)NC1CCCCC1)OCCCC[C@H](C)O2,–,–,–,·,·,·,·
COc1ccc2nc(SCC(=O)NC3CCCCCC3)[nH]c2c1,·,·,–,·,·,·,·
C[C@H]1CN([C@@H](C)CO)C(=O)c2cc(NC(=O)Nc3ccc(C(F)(F)F)cc3)ccc2O[C@@H]1CN(C)S(=O)(=O)c1cccs1,–,–,–,·,·,·,·
Cc1noc(C)c1S(=O)(=O)Nc1cccc2c1O[C@H](CN(C)Cc1ccc(C(=O)Nc3ccccc3N)cc1)[C@H](C)CN([C@@H](C)CO)C2=O,–,?,·,101.0,–,–,35.8
O=C(CNS(=O)(=O)c1cc(Cl)ccc1Cl)Nc1ccc2c(c1)OCCO2,·,·,–,·,·,·,·
O=C(C1CCCC1)N1CC2(C1)[C@@H](c1ccccc1)[C@H](CO)N2CCC(F)(F)F,–,·,·,·,·,·,·
C[C@@H]1CN([C@@H](C)CO)C(=O)Cc2cc(NC(=O)Nc3ccccc3)ccc2O[C@H]1CN(C)Cc1ccc(Cl)c(Cl)c1,–,–,–,·,·,·,·
C[C@H](CO)N1C[C@H](C)[C@H](CN(C)S(=O)(=O)c2cccs2)OCCCC[C@H](C)Oc2ccc(NC(=O)Nc3ccc(C(F)(F)F)cc3)cc2C1=O,–,–,·,·,·,·,·
O=C(Nc1ccccc1)N1CCCCN2[C@@H](CO)[C@H](c3ccc(C#Cc4ccccc4)cc3)[C@@H]2C1,–,–,·,·,·,·,·
O=c1[nH]c2cc(Cl)ccc2c(-c2ccccc2)c1SC1=NCCS1,·,·,–,·,·,·,·
C[C@H]1CN([C@@H](C)CO)S(=O)(=O)c2ccc(/C=C/c3ccccc3)cc2O[C@@H]1CN(C)C,–,–,–,·,·,·,·
CCCC(=O)Nc1ccc2c(c1)C(=O)N(C)[C@H]1CC[C@H](CC(=O)NCCN3CCCCC3)O[C@H]1CO2,–,–,·,·,·,·,·
CN1C(=O)c2cc(NC(=O)c3cccc(F)c3)ccc2OC[C@@H]2O[C@H](CC(=O)NCC3CCCCC3)CC[C@@H]21,–,117.3,·,–,–,42.5!,84.6
C[C@H](CO)N1C[C@H](C)[C@@H](CN(C)C(=O)CN(C)C)Oc2cc(C#Cc3ccccc3)ccc2S1(=O)=O,–,?,–,104.8,–,–,103.7
C[C@H](CO)N1C[C@H](C)[C@@H](CN(C)C(=O)Nc2ccc(C(F)(F)F)cc2)Oc2cc(-c3ccncc3)ccc2S1(=O)=O,–,103,–,110,–,–,48
C[C@@H]1CCCCO[C@H](CN(C)Cc2ccncc2)[C@H](C)CN([C@@H](C)CO)C(=O)c2cc(NS(C)(=O)=O)ccc2O1,–,104,–,–,–,–,–
Cc1cc2c(=O)n(Cc3ccco3)c(SCc3cc(=O)[nH][nH]3)nc2s1,·,·,–,·,·,·,·
O=C(NCc1ccc(F)cc1)[C@H]1[C@H](CO)[C@H]2Cn3c(cccc3=O)[C@@H]1N2,–,–,·,·,·,·,·
COc1ccc(S(=O)(=O)N2CCCCN3[C@H](CO)[C@@H](c4ccc(C#CC5CC5)cc4)[C@H]3C2)cc1,–,?,·,106.8,105.6,–,105.7
SMILES,KDM4C inh,T cruzi growth-1,IDH1 mut inh,T cruzi growth-2,T cruzi growth-3,3T3 cytotox,3T3 cytotox 2
O=C(CCCCCCC(=O)Nc1ccccc1O)N/N=C/[C@H](O)[C@@H](O)[C@H](O)[C@H](O)CO,·,·,–,·,·,·,·
COc1ccc(S(=O)(=O)N(C)C[C@@H]2Oc3cc(C4=CCCC4)ccc3S(=O)(=O)N([C@@H](C)CO)C[C@H]2C)cc1,–,–,–,·,·,·,·
Cc1cccc(S(=O)(=O)N2CCCCN3[C@H](CO)[C@@H](c4ccc(C#C[C@H](C)O)cc4)[C@H]3C2)c1,–,?,·,–,–,–,33
N=c1ncn(Cc2ccccc2)c2nc(SCC(=O)O)[nH]c12,·,·,–,·,·,·,·
O=C(CCCCCC(=O)N/N=C/c1cc(Cl)cc(Cl)c1O)NO,·,·,–,·,·,·,·
Cc1noc(C)c1NC(=O)Nc1cccc2c1O[C@@H](CN(C)Cc1ccncc1)[C@H](C)CN([C@H](C)CO)C2=O,–,–,·,·,·,·,·
COc1ccc(NC(=O)N(C)C[C@@H]2OCCCC[C@H](C)Oc3ccc(NC(=O)Nc4ccc(F)cc4)cc3C(=O)N([C@@H](C)CO)C[C@@H]2C)cc1,–,101,·,107,–,–,–
OC[C@@H]1[C@@H](c2ccc(C#Cc3ccccc3F)cc2)[C@@H]2CN(Cc3cncnc3)CCCCN12,–,–,·,·,·,·,·
NC(=O)c1ccccc1NC(=O)COc1cccc2ccccc12,·,·,–,·,·,·,·
COc1cccc(C(=O)Nc2ccc3c(c2)OC[C@@H](C)N(CCc2ccccc2)C[C@H](C)[C@@H](OC)CN(C)C3=O)c1,–,110,–,110,–,–,–
COC(=O)c1cccc(NC(=O)CN(c2ccc(F)c(Cl)c2)S(C)(=O)=O)c1C,·,·,–,·,·,·,·
C[C@@H]1CN([C@@H](C)CO)C(=O)c2cc(C#CCN(C)C)cnc2O[C@H]1CN(C)Cc1ccc(-c2ccccc2)cc1,–,102.4,–,108.6,116.4!,39.9,103.5
O=C(NCC1CC1)[C@@H]1[C@@H](CO)[C@@H]2Cn3c(ccc(-c4cccnc4)c3=O)[C@@H]2N1Cc1cocn1,–,–,·,·,·,·,·
COc1ccc(N(CC(=O)Nc2ccccc2Br)S(C)(=O)=O)cc1OC,·,·,–,·,·,·,·
Cc1cccc(S(=O)(=O)N2CCCCN3[C@H](CO)[C@@H](c4ccc(C#CC(C)C)cc4)[C@H]3C2)c1,–,?,·,102,?,–,103
COc1ccc(S(=O)(=O)N(C)C[C@H]2Oc3cc(-c4cccc(F)c4)ccc3S(=O)(=O)N([C@H](C)CO)C[C@@H]2C)cc1,–,·,–,·,·,·,·
C[C@H]1CCCCO[C@H](CN(C)C(=O)Nc2cccc3ccccc23)[C@@H](C)CN([C@@H](C)CO)C(=O)c2cc(NC(=O)NC3CCCCC3)ccc2O1,–,99,·,108,112,–,–
O=C(Nc1ccccc1)N1CCCCN2[C@H](C1)[C@@H](c1ccc(-c3ccccc3)cc1)[C@@H]2CO,–,–,·,·,·,·,·
Cc1ccc2cccc(S(=O)(=O)N3CCC(C(=O)O)CC3)c2n1,·,·,–,·,·,·,·
COc1ccccc1NC(=O)CNS(=O)(=O)c1ccc(C(C)(C)C)cc1,·,·,–,·,·,·,·
CN1CCCCN2[C@H](CO)[C@H](c3ccc(C#Cc4ccccc4F)cc3)[C@@H]2C1,–,–,·,·,·,·,·
